Data published in paper PMC6733178 (ACS Omega, 2019).
Converted amounts (≈) assume the structure as drawn.

Key:
[1] = tested on: A. baumannii ATCC 19606 (Type Strain, AB06); assay: MIC, broth microdilution with resazurin; format: cell-based, Acinetobacter baumannii; details: Acinetobacter baumannii, ATCC19606, read-out: MIC Ab06
Procedure, shortened: (§1)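 CLSI broth microdilution. Strains were grown overnight at 35 °C on TSA or TSA with 5% sheep blood. Colonies were suspended in 0.9% saline to 0.5 McFarland, then diluted 1:100 in Mueller Hinton broth (about 1 × 10^6 CFU/mL). Test compound (2 mg/mL DMSO stock) was serially diluted 1:2 from 50 µg/mL final. Resazurin was added at 8 µg/mL final, and plates were incubated 35 °C for 20–24 h and read visually. MIC is the lowest concentration without the resazurin colour change. Each plate carried untreated, DMSO and antibiotic controls.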

[2] = tested on: S. aureus ATCC 25923 (Sa); assay: MIC, broth microdilution with resazurin; format: cell-based, Staphylococcus aureus; details: Staphylococcus aureus, ATCC25923, read-out: MIC Values Sa
Procedure, shortened: as §1

[3] = tested on: A. baumannii ATCC 747 (Ab47); assay: MIC, broth microdilution with resazurin; format: cell-based, Acinetobacter baumannii; details: Acinetobacter baumannii, ATCC747, read-out: MIC Ab47
Procedure, shortened: as §1

[4] = tested on: S. aureus ATCC 33591 (Sa91); assay: MIC, broth microdilution with resazurin; format: cell-based, Staphylococcus aureus; details: Staphylococcus aureus, ATCC33591, read-out: MIC Values Sa91
Procedure, shortened: as §1

[5] = tested on: S. aureus BAA-2312 (Sa12); assay: MIC, broth microdilution with resazurin; format: cell-based, Staphylococcus aureus; details: Staphylococcus aureus, BAA2312, read-out: MIC Values Sa12
Procedure, shortened: as §1

[6] = tested on: S. aureus ATCC 700699 (Sa99); assay: MIC, broth microdilution with resazurin; format: cell-based, Staphylococcus aureus; details: for MIC: Staphylococcus aureus, ATCC700699, read-out: MIC Values Sa99
Procedure, shortened: as §1

[7] = tested on: S. aureus ATCC 33592 (Sa92); assay: MIC, broth microdilution with resazurin; format: cell-based, Staphylococcus aureus; details: Staphylococcus aureus, ATCC33592, read-out: MIC Values Sa92
Procedure, shortened: as §1

[8] = tested on: tested Gram-positive strains (S. aureus incl. MRSA, S. epidermidis, B. subtilis); assay: MIC summarised in the text over the tested Gram-positive strains; format: cell-based
[9] = tested on: S. epidermidis 700296 (Se); assay: MIC, broth microdilution with resazurin; format: cell-based; details: Staphylococcus epidermidis, read-out: MIC Values Se

Compound	MIC [1]	MIC [2]	MIC [3]	MIC [4]	MIC [5]	MIC [6]	MIC [7]	activity against the tested strains (in words) [8]	MIC [9]	MIC value as low as ([8]; lowest MIC over the tested Gram-positive / MRSA strains)	MIC Values Sa99 ([6]; antibiotic-resistant strain, NA = No Activity)
O=C(O)c1ccc(-n2cc(/C=N/Nc3ccc(F)cc3)c(-c3ccc(F)cc3)n2)cc1 [Compound 26, 4-[3-(4-Fluorophenyl)-4-[(E)-[(4-fluorophenyl)hydrazono]methyl]pyrazol-1-yl]benzoic Acid]	12.5 µg/mL (≈ 29.9 µM)	12.5 µg/mL (≈ 29.9 µM)	> 25 µg/mL	25 µg/mL (≈ 59.8 µM)	25 µg/mL (≈ 59.8 µM)	12.5 µg/mL (≈ 29.9 µM)	12.5 µg/mL (≈ 29.9 µM)	moderate activity	25 µg/mL (≈ 59.8 µM)	–	–
N#Cc1ccc(N/N=C/c2cn(-c3ccc(C(=O)O)cc3)nc2-c2ccc(F)cc2)cc1 [Compound 30, 4-[4-[(E)-[(4-Cyanophenyl)hydrazono]methyl]-3-(4-fluorophenyl)pyrazol-1-yl]benzoic Acid]	12.5 µg/mL (≈ 29.4 µM)	12.5 µg/mL (≈ 29.4 µM)	12.5 µg/mL (≈ 29.4 µM)	–	–	6.25 µg/mL (≈ 14.7 µM)	12.5 µg/mL (≈ 29.4 µM)	moderate activity	–	–	–
O=C(O)c1ccc(-n2cc(/C=N/Nc3cccc(Br)c3)c(-c3ccc(F)cc3)n2)cc1 [Compound 27, 4-[4-[(E)-[(3-Bromophenyl)hydrazono]methyl]-3-(4-fluorophenyl)pyrazol-1-yl]benzoic Acid]	6.25 µg/mL (≈ 13 µM)	12.5 µg/mL (≈ 26.1 µM)	25 µg/mL (≈ 52.2 µM)	12.5 µg/mL (≈ 26.1 µM)	12.5 µg/mL (≈ 26.1 µM)	6.25 µg/mL (≈ 13 µM)	3.12 µg/mL (≈ 6.52 µM)	moderate activity	25 µg/mL (≈ 52.2 µM)	–	–
O=C(O)c1ccc(-n2cc(/C=N/N(Cc3ccccc3)Cc3ccccc3)c(-c3ccc(F)cc3)n2)cc1 [Compound 25, 4-[4-[(E)-(Dibenzylhydrazono)methyl]-3-(4-fluorophenyl)pyrazol-1-yl]benzoic Acid]	–	–	–	–	–	6.25 µg/mL (≈ 12.4 µM)	3.12 µg/mL (≈ 6.19 µM)	–	–	–	–
O=C(O)c1ccc(-n2cc(/C=N/Nc3cc(F)ccc3F)c(-c3ccc(F)cc3)n2)cc1 [Compound 28, 4-[4-[(E)-[(2,5-Difluorophenyl)hydrazono]methyl]-3-(4-fluorophenyl)pyrazol-1-yl]benzoic Acid]	–	12.5 µg/mL (≈ 28.6 µM)	–	25 µg/mL (≈ 57.3 µM)	12.5 µg/mL (≈ 28.6 µM)	6.25 µg/mL (≈ 14.3 µM)	6.25 µg/mL (≈ 14.3 µM)	moderate activity	12.5 µg/mL (≈ 28.6 µM)	–	–
O=C(O)c1ccc(-n2cc(/C=N/Nc3ccc([N+](=O)[O-])cc3)c(-c3ccc(F)cc3)n2)cc1 [Compound 31, 4-[3-(4-Fluorophenyl)-4-{(E)-[2-(4-nitrophenyl)hydrazinylidene]methyl}-1H-pyrazol-1-yl]benzoic Acid]	–	–	–	–	–	–	–	no activity	–	–	–
O=C(O)c1ccc(-n2cc(/C=N/Nc3cc(F)ccc3F)c(-c3cccc(F)c3)n2)cc1 [Compound 11, 4-[4-[(E)-[(2,5-Difluorophenyl)hydrazono]methyl]-3-(3-fluorophenyl)pyrazol-1-yl]benzoic Acid]	–	12.5 µg/mL (≈ 28.6 µM)	–	12.5 µg/mL (≈ 28.6 µM)	12.5 µg/mL (≈ 28.6 µM)	6.25 µg/mL (≈ 14.3 µM)	3.12 µg/mL (≈ 7.16 µM)	–	12.5 µg/mL (≈ 28.6 µM)	–	–
O=C(O)c1ccc(N/N=C/c2cn(-c3ccc(C(=O)O)cc3)nc2-c2cccc(F)c2)cc1 [Compound 18, 4-[(2E)-2-[[1-(4-Carboxyphenyl)-3-(3-fluorophenyl)pyrazol-4-yl]methylene]hydrazino]benzoic Acid]	–	–	–	–	–	–	–	completely ceased the activity	–	–	–
O=C(O)c1ccc(-n2cc(/C=N/n3cnnc3)c(-c3cccc(F)c3)n2)cc1 [Compound 19, 4-[3-(3-Fluorophenyl)-4-[(E)-1,2,4-triazol-4-yliminomethyl]pyrazol-1-yl]benzoic Acid]	–	–	–	–	–	–	–	completely ceased the activity	–	–	–
O=C(O)c1ccc(-n2cc(/C=N/Nc3c(F)c(F)cc(F)c3F)c(-c3cccc(F)c3)n2)cc1 [Compound 14, 4-[3-(3-Fluorophenyl)-4-[(E)-[(2,3,5,6-tetrafluorophenyl)hydrazono]methyl]pyrazol-1-yl]benzoic Acid]	–	12.5 µg/mL (≈ 26.5 µM)	–	12.5 µg/mL (≈ 26.5 µM)	12.5 µg/mL (≈ 26.5 µM)	6.25 µg/mL (≈ 13.2 µM)	6.25 µg/mL (≈ 13.2 µM)	moderate activity	25 µg/mL (≈ 52.9 µM)	–	–
CN(/N=C/c1cn(-c2ccc(C(=O)O)cc2)nc1-c1cccc(F)c1)c1ccccc1 [Compound 4, 4-{3-(3-Fluorophenyl)-4-[(E)-(2-methyl-2-phenylhydrazinylidene)methyl]-1H-pyrazol-1-yl}benzoic Acid]	–	12.5 µg/mL (≈ 30.2 µM)	–	25 µg/mL (≈ 60.3 µM)	25 µg/mL (≈ 60.3 µM)	25 µg/mL (≈ 60.3 µM)	12.5 µg/mL (≈ 30.2 µM)	moderate growth inhibition	12.5 µg/mL (≈ 30.2 µM)	–	–
O=C(O)c1ccc(-n2cc(/C=N/Nc3ccccn3)c(-c3cccc(F)c3)n2)cc1 [Compound 20, 4-[3-(3-Fluorophenyl)-4-{(E)-[2-(pyridin-2-yl)hydrazinylidene]methyl}-1H-pyrazol-1-yl]benzoic Acid]	–	–	–	–	–	–	–	completely ceased the activity	–	–	–
O=C(O)c1ccc(-n2cc(/C=N/Nc3cccc(Cl)c3F)c(-c3ccc(F)cc3)n2)cc1 [Compound 29, 4-[4-[(E)-[(3-Chloro-2-fluorophenyl)hydrazono]methyl]-3-(4-fluorophenyl)pyrazol-1-yl]benzoic Acid]	–	6.25 µg/mL (≈ 13.8 µM)	–	12.5 µg/mL (≈ 27.6 µM)	3.12 µg/mL (≈ 6.9 µM)	1.56 µg/mL (≈ 3.44 µM)	1.56 µg/mL (≈ 3.44 µM)	–	12.5 µg/mL (≈ 27.6 µM)	–	–
O=C(O)c1ccc(-n2cc(/C=N/Nc3cccc(Cl)c3F)c(-c3cccc(F)c3)n2)cc1 [Compound 13, 4-[4-[(E)-[(3-Chloro-2-fluorophenyl)hydrazono]methyl]-3-(3-fluorophenyl)pyrazol-1-yl]benzoic Acid]	–	3.12 µg/mL (≈ 6.9 µM)	–	6.25 µg/mL (≈ 13.8 µM)	12.5 µg/mL (≈ 27.6 µM)	3.12 µg/mL (≈ 6.9 µM)	0.78 µg/mL (≈ 1.72 µM)	–	6.25 µg/mL (≈ 13.8 µM)	0.78 µg/mL (≈ 1.72 µM)	–
O=C(O)c1ccc(-n2cc(/C=N/Nc3ccc(C(F)(F)F)cc3)c(-c3cccc(F)c3)n2)cc1 [Compound 16, 4-[3-(3-Fluorophenyl)-4-[(E)-[[4-(trifluoromethyl)phenyl]hydrazono]methyl]pyrazol-1-yl]benzoic Acid]	–	12.5 µg/mL (≈ 26.7 µM)	–	6.25 µg/mL (≈ 13.3 µM)	12.5 µg/mL (≈ 26.7 µM)	6.25 µg/mL (≈ 13.3 µM)	6.25 µg/mL (≈ 13.3 µM)	moderate activity	12.5 µg/mL (≈ 26.7 µM)	–	–
4-[4-[(2-Benzyl-2-phenyl-hydrazino)methyl]-3-(4-fluorophenyl)pyrazol-1-yl]benzoic Acid [Compound 24]	–	–	–	–	–	–	–	failed to show any significant activity	–	–	–
O=Cc1cn(-c2ccc(C(=O)O)cc2)nc1-c1cccc(F)c1 [3a, 4-[3-(3-Fluorophenyl)-4-formyl-pyrazol-1-yl]benzoic Acid]	–	–	–	–	–	–	–	–	–	–	did not show any activity
O=C(O)c1ccc(-n2cc(/C=N/Nc3c(F)c(F)c(F)c(F)c3F)c(-c3cccc(F)c3)n2)cc1 [Compound 15, 4-[3-(3-Fluorophenyl)-4-[(E)-[(2,3,4,5,6-pentafluorophenyl)hydrazono]methyl]pyrazol-1-yl]benzoic Acid]	–	12.5 µg/mL (≈ 25.5 µM)	–	12.5 µg/mL (≈ 25.5 µM)	12.5 µg/mL (≈ 25.5 µM)	6.25 µg/mL (≈ 12.7 µM)	3.12 µg/mL (≈ 6.37 µM)	moderate activity	25 µg/mL (≈ 51 µM)	–	–
O=C(O)c1ccc(-n2cc(/C=N/N(Cc3ccccc3)c3ccccc3)c(-c3cccc(F)c3)n2)cc1 [Compound 6, 4-[4-[(E)-[Benzyl(phenyl)hydrazono]methyl]-3-(3-fluorophenyl)pyrazol-1-yl]benzoic Acid]	–	1.56 µg/mL (≈ 3.18 µM)	–	1.56 µg/mL (≈ 3.18 µM)	1.56 µg/mL (≈ 3.18 µM)	1.56 µg/mL (≈ 3.18 µM)	1.56 µg/mL (≈ 3.18 µM)	–	1.56 µg/mL (≈ 3.18 µM)	–	–
